Several values for one entry are separate records, joined by “and”; a condition that tells them apart may be missing. Equal values may be shown once. Entries after “also recorded” stand apart in the source; their conditions may differ.
Legend:
[1] = type: in vivo, patients
[2] = Pharmacokinetics of 2DG in plasma; type: in vivo, patients
Outline: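 Blood samples (5 ml each) were drawn predose, hourly to 6 hr after oral 2DG on cycle 1 day 1, at 24 and 48 hr after cycle 1 day 1, and again on cycle 2 day 1. Plasma extracts were derivatized to 2-aminobenzoic acid derivatives, and 2DG was quantified by HPLC with fluorometric detection.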

[3] = tested on: FDG uptake; test: FDG-PET imaging at baseline and day 2: effect of 2DG on FDG uptake; type: in vivo, patients
Outline: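 FDG-PET scans were taken at baseline, cycle 1 day 2 and cycle 2 day 15, with 2DG given orally on days 1–14 of 21-day cycles. FDG uptake was expressed as SUV at a selected tumor site divided by liver SUV, with liver serving as the control. Baseline and day 2 ratios were compared in nine patients.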

[4] = tested on: p62; test: p62 protein in peripheral blood mononuclear cells by Western blot; type: in vivo, patients; conditions: PBMCs, immunoblot, normalized to α-tubulin
Outline: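 PBMCs were collected from six patients at baseline, 4 hr and 24 hr. Extracts were prepared in Laemmli buffer, resolved by SDS–PAGE and transferred to PVDF. Blots were probed for p62 and α-tubulin, then detected with HRP secondary antibody and ECL. Scanned bands were quantified by optical density, and p62 was normalized to α-tubulin.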

[5] = tested on: castrate-resistant prostate cancer (CRPC); test: Clinical outcome; type: in vivo, patients
Outline: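 Oral 2DG, aqueous solution formulated at 100 mg/ml in water, given daily on days 1–14 of 21-day cycles. Dose cohorts were 30, 45 and 60 mg/kg. Each dose was given 1 hr before breakfast, followed by a ~50 ml water rinse of the dosing container. Patients with CRPC were followed for PSA and radiographic disease status across cycles.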

[6] = tested on: prostate cancer cells; conditions: cited from earlier work
[7] = cycle 1, 30 mg/kg/day oral, n = 3, mean ± SD
[8] = cycle 1, 45 mg/kg/day oral, n = 4, mean ± SD
[9] = cycle 1, 60 mg/kg/day oral, n = 4, mean ± SD
[10] = cycle 2, 30 mg/kg/day oral, n = 3, mean ± SD
[11] = cycle 2, 45 mg/kg/day oral, n = 4, mean ± SD
[12] = cycle 2, 60 mg/kg/day oral, n = 4, mean ± SD

O=CC[C@@H](O)[C@H](O)[C@H](O)CO [2DG, 2-deoxyglucose]
dose-limiting toxicity ([1]; human, in vivo, 60 mg/kg, 3 weeks): grade 3 asymptomatic QTc prolongation
patients with grade 2 fatigue ([1]; in vivo): three
tolerability ([1]; in vivo, 45 mg/kg): well tolerated
QT interval ([1]; in vivo, 60 mg/kg): prolonged
recommended phase II dose ([1]; oral, days 1–14 of a 21-day cycle): 45 mg/kg
AUC [2, 7]: 821.2±236.2 μmol/Lhr
Clearance [2, 7]: 232.0 ± 63.8 mL/h
Cmax [2, 7]: 277 ± 18.6 µM
AUC [2, 8]: 1107.7±213.3 μmol/Lhr
Clearance [2, 8]: 243.3 ± 49.4 mL/h
Cmax [2, 8]: 449 ± 168 µM
AUC [2, 9]: 2086.2±743.2 μmol/Lhr
Clearance [2, 9]: 185.0 ± 52.6 mL/h
AUC [2, 10]: 751.3 ± 181.7 μmol/Lhr
Clearance [2, 10]: 246.3 ± 56.6 mL/h
AUC [2, 11]: 1087.1 ± 441.8 μmol/Lhr
Clearance [2, 11]: 270.4 ± 126.4 mL/h
AUC [2, 12]: 1226.9 ± 571.2 μmol/Lhr
Clearance [2, 12]: 314.9 ± 108.7 mL/h
dose dependence of pharmacokinetics ([2]; dose levels 30, 45 and 60 mg/kg): linear pharmacokinetics; also recorded: linear with dose level
Cmax ([2]; human, plasma, po, 30 mg/kg, Cmax, dose level 30 mg/kg oral): 45 µg/mL
Cmax ([2]; human, plasma, po, 45 mg/kg, Cmax, dose level 45 mg/kg oral): 73.7 µg/mL
Cmax ([2]; human, plasma, po, 60 mg/kg, Cmax, dose level 60 mg/kg oral): 122 µg/mL
blood concentrations reached ([2]; single agent, highest concentrations reached in this study): 700 µM
patients with decreased FDG uptake by day 2 of therapy ([3]; FDG-PET, dose level 2 or 3): Five of eight and five
Day 2 SUV (ratio site/liver) ([3]; patient 5, lung, dose level 2, chest, baseline 6.3): 11.6
Day 2 SUV (ratio site/liver) ([3]; patient 6, cervical, dose level 2, mediastinum, baseline 4.3): 2
Day 2 SUV (ratio site/liver) ([3]; patient 7, prostate, dose level 3, L1 vertebral body, baseline 1.2): 1
Day 2 SUV (ratio site/liver) ([3]; patient 8, prostate, dose level 3, ischium, baseline 2.8): 2.0
Day 2 SUV (ratio site/liver) ([3]; patient 11, prostate, dose level 2, ilium, baseline 3.8): 3
patients with a decrease in p62 level at 24 hr [4]: Five of six
cycles on study with radiographically stable disease ([5]; individual patients with CRPC): 8 cycles and 12 cycles and 21 cycles
declines in PSA ([5]; seven patients with prostate cancer who completed study therapy): no declines
effect in prostate cancer cell lines ([6]; autophagy a mechanism of resistance): cytotoxic effect
effect on prostate cancer cells ([6]; preclinical studies): cytotoxic

Reference: publication PMC4142700 (The Prostate, 2010)
